This passage reports pKi, ED50 and Activity results from ChEMBL document CHEMBL1154048, “Design, synthesis and pharmacological evaluation of new 1-[3-(4-arylpiperazin-1-yl)-2-hydroxy-propyl]-3,3-diphenylpyrrolidin-2-one derivatives with antiarrhythmic, antihypertensive, and alpha-adrenolytic activity” (Eur J Med Chem, 2009).

The target of test [1] is T1, Adrenergic receptor alpha-1 (Rattus norvegicus, UniProt P15823+P23944+P43140).
T1 sequence (P15823 whole entry): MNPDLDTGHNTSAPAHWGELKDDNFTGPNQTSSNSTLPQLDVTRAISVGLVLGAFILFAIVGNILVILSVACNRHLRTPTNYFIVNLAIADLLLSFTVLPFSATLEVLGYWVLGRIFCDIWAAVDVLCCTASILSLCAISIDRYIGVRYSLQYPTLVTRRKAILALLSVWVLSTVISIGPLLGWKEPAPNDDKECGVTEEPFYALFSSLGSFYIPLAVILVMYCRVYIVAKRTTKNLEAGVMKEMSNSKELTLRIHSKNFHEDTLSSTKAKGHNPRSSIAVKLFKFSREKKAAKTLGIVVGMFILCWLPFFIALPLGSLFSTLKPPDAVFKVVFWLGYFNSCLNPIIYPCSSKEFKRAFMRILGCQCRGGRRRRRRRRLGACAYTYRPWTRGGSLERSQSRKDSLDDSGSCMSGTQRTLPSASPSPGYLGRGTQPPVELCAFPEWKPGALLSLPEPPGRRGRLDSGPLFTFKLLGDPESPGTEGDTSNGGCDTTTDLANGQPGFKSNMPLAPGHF
T1 sequence (P23944 whole entry): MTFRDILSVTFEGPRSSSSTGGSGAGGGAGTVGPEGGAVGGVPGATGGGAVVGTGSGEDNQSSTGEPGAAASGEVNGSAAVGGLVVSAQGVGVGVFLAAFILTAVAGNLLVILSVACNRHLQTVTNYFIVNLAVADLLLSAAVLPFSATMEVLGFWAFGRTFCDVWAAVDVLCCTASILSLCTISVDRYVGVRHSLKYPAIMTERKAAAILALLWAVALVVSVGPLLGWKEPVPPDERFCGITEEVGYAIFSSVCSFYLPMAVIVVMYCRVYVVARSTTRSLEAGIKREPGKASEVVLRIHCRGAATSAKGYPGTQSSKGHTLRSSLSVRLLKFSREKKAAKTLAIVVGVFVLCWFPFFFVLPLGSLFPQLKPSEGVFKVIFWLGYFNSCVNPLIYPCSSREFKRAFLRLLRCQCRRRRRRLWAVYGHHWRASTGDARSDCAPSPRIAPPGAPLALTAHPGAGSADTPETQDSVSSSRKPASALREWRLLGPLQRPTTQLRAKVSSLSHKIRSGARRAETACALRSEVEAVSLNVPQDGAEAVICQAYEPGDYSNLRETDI
T1 sequence (P43140 whole entry): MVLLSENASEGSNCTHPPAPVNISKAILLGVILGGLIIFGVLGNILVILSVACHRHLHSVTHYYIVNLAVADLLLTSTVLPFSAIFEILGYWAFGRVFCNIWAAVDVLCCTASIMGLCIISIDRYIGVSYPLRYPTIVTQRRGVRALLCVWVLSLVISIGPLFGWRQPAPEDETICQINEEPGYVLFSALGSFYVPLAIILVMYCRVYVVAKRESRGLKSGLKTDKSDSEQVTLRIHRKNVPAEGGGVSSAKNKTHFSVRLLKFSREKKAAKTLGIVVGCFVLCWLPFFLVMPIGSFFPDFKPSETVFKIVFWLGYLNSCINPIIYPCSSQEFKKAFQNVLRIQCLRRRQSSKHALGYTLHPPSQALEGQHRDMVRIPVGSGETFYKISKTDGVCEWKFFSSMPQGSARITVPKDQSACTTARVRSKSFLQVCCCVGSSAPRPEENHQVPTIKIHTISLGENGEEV
As to the kind of experiment: Displacement of [3H]prazosin from alpha1 adrenergic receptor in rat cerebral cortex by liquid scintillation counting. The test is classed as tissue-based. A digest of the protocol: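 Rat cerebral cortex was homogenized in ice-cold 50 mM Tris–HCl pH 7.6, centrifuged 20 000 × g for 20 min at 0–4 °C, and washed once more. Membranes were incubated with [3H]prazosin 0.2 nM and seven to eight compound concentrations (10^-11–10^-4 M), with phentolamine defining nonspecific binding. Bound ligand was filtered on glass fiber and counted by liquid scintillation. Runs were in duplicate, and Ki was calculated by Cheng–Prusoff.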
On the technique in general: In a radioligand displacement assay an active substance lowers the binding of a labelled ligand.

The subject of test [2] is Rattus norvegicus. As to the kind of experiment: Antiarrhythmic activity against adrenaline-induced arrhythmia in iv dosed rat assessed as inhibition of cardiac rhythm disturbance administered 15 mins before adrenaline challenge. In kind it is functional. Particulars: Heart. In a few lines:
(§1)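 Rats anaesthetized with thiopental 60 mg/kg ip received the compound i.v. 15 min before an i.v. adrenaline challenge. Rhythm disturbances were recorded for 15 min after adrenaline. Activity was defined as absence of premature beats and inhibition of disturbances versus controls. ED50 values, with confidence limits, were derived by Litchfield–Wilcoxon from three groups of six animals.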

The subject of test [3] is Rattus norvegicus. Kind of test: Hypotensive activity in Wistar rat assessed as reduction in epinephrine-induced blood pressure response at 5 mg/kg. The test is classed as functional, organism-based. Set-up: dose 5 mg/kg. A digest of the protocol:
(§2)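 In anaesthetized rats, pressor responses were evoked by i.v. epinephrine, norepinephrine or methoxamine. Blood pressure was recorded through a heparin-saline-filled cannula in the carotid artery.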

The subject of test [4] is Rattus norvegicus. Kind of test: Hypotensive activity in Wistar rat assessed as reduction in norepinephrine-induced blood pressure response at 5 mg/kg. The test is classed as functional, organism-based. Set-up: dose 5 mg/kg. A digest of the protocol: as §2
Test [5] relates to Rattus norvegicus. Kind of test: Hypotensive activity in Wistar rat assessed as reduction in methoxamine-induced pressure response at 5 mg/kg. In kind it is functional, organism-based. Further details: dose 5 mg/kg. A digest of the protocol:
as §2

The subject of test [6] is Rattus norvegicus. As to the kind of experiment: Antiarrhythmic activity against adrenaline-induced arrhythmia in iv dosed rat assessed as reduction in mortality rate administered 15 mins before adrenaline challenge. In kind it is functional, organism-based. Particulars: Heart. A digest of the protocol: as §1
In test [7] the test system is Rattus norvegicus. Kind of test: Antiarrhythmic activity against adrenaline-induced arrhythmia in iv dosed rat assessed as reduction in supraventricular extrasystole administered 15 mins before adrenaline challenge. The test is classed as functional, organism-based. Particulars: Heart. In a few lines:
as §1

Test [8] deals with Rattus norvegicus. As to the kind of experiment: Antiarrhythmic activity against adrenaline-induced arrhythmia in iv dosed rat assessed as reduction in ventricular extrasystole administered 15 mins before adrenaline challenge. In kind it is functional, organism-based. Particulars: Heart. In a few lines:
as §1

The subject of test [9] is Rattus norvegicus. Kind of test: Antiarrhythmic activity against adrenaline-induced arrhythmia in iv dosed rat assessed as reduction in bigeminy administered 15 mins before adrenaline challenge. The test is classed as functional, organism-based. Particulars: Heart. A digest of the protocol:
as §1

The species entered for test [10] is Rattus norvegicus. Kind of test: Hypotensive activity in Wistar rat assessed as reduction in epinephrine-induced systolic blood pressure response. In kind it is functional, organism-based. Particulars: Artery. A digest of the protocol:
as §2

Test [11] is filed under the species Rattus norvegicus. Kind of test: Hypotensive activity in Wistar rat assessed as reduction in norepinephrine-induced systolic blood pressure response. In kind it is functional, organism-based. Particulars: Artery. A digest of the protocol:
as §2

Test [12] is filed under the species Rattus norvegicus. Kind of test: Hypotensive activity in Wistar rat assessed as reduction in methoxamine-induced systolic blood pressure response. In kind it is functional, organism-based. Particulars: Artery. In a few lines: as §2
Test [13] deals with Rattus norvegicus. As to the kind of experiment: Antiarrhythmic activity against adrenaline-induced arrhythmia in rat assessed as reduction in reflex bradycardia at 5 mg/kg, iv administered 15 mins before adrenaline challenge. Further details: dose 5 mg/kg. Particulars: Heart. In kind it is functional, organism-based. A digest of the protocol:
(§3)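 Rats anaesthetized with thiopental 60 mg/kg ip were dosed i.v. 15 min before an i.v. adrenaline challenge. Cardiac rhythm disturbances (bradycardia, extrasystoles, bigeminy, blocks) were recorded for 15 min after adrenaline and compared with controls.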

The test system of test [14] is Rattus norvegicus. Kind of test: Antiarrhythmic activity against adrenaline-induced arrhythmia in rat assessed as reduction in supraventricular extrasystole at 5 mg/kg, iv administered 15 mins before adrenaline challenge. Further details: dose 5 mg/kg. The test is classed as functional, organism-based. Particulars: Heart. In a few lines:
as §3

Test [15] has as its system Rattus norvegicus. Kind of test: Antiarrhythmic activity against adrenaline-induced arrhythmia in rat assessed as reduction in ventricular extrasystole at 5 mg/kg, iv administered 15 mins before adrenaline challenge. Particulars: Heart. Further details: dose 5 mg/kg. The test is classed as functional, organism-based. A digest of the protocol: as §3
For test [16], the system named is Rattus norvegicus. As to the kind of experiment: Antiarrhythmic activity against adrenaline-induced arrhythmia in rat assessed as reduction in bigeminy at 5 mg/kg, iv administered 15 mins before adrenaline challenge. The test is classed as functional, organism-based. Further details: dose 5 mg/kg. Particulars: Heart. In a few lines: as §3
For test [17], the system named is Rattus norvegicus. As to the kind of experiment: Antiarrhythmic activity against adrenaline-induced arrhythmia in rat assessed as reduction in cardiac block at 5 mg/kg, iv administered 15 mins before adrenaline challenge. The test is classed as functional, organism-based. Further details: dose 5 mg/kg. Particulars: Heart. A digest of the protocol:
as §3

Test [18] concerns Rattus norvegicus. Kind of test: Hypotensive activity in normotensive Wistar rat assessed as diastolic blood pressure at 5 mg/kg, iv after 60 mins (Rvb=126 +/- 4.6 mmHg). In kind it is functional, Artery.

The structures appear in SMILES notation. Calls of active or inactive are those of the source.

In turn, `COc1ccccc1N1CCN(CC(O)CN2CCC(c3ccccc3)(c3ccccc3)C2=O)CC1.Cl.Cl` (centres undefined) yielded a negative logarithm of the Ki (pKi) in test [1] of 6.8. Moreover, the ED50 with Rattus norvegicus [2] was 2.05 mg/kg. The result in the test on Rattus norvegicus [3], in the test on Rattus norvegicus [4], with Rattus norvegicus [5], in the test with Rattus norvegicus [6], with Rattus norvegicus [7] and with Rattus norvegicus [8] was Active. Besides, the outcome in the test on Rattus norvegicus [9] was Active.

Turning to `Cl.Cl.O=C1N(CC(O)CN2CCN(c3ccccc3)CC2)CCC1(c1ccccc1)c1ccccc1` (centres undefined), the pKi in test [1] was found to be 6.74. For the same molecule, the ED50 in the test with Rattus norvegicus [2] was 1.9 mg/kg. Also, the result with Rattus norvegicus [3], with Rattus norvegicus [4], in the test on Rattus norvegicus [5], with Rattus norvegicus [6], in the test on Rattus norvegicus [7] and in the test with Rattus norvegicus [8] was Active. In addition, the outcome in the test with Rattus norvegicus [9] was Active.

Molecule `Cl.Cl.O=C1N(CC(O)CN2CCN(c3ccccc3C(F)(F)F)CC2)CCC1(c1ccccc1)c1ccccc1` (centres undefined) came in with a pKi in [1] of 5.89. The median effective dose (ED50) with Rattus norvegicus [2] stood at 3.9 mg/kg. Besides, the outcome in the test on Rattus norvegicus [6], in the test with Rattus norvegicus [7], with Rattus norvegicus [8] and in the test on Rattus norvegicus [9] was Active. Moreover, the outcome in the test filed under Rattus norvegicus [10], in the test filed under Rattus norvegicus [11] and in the test filed under Rattus norvegicus [12] was inactive.

Molecule `CCOc1ccccc1N1CCN(CC(O)CN2CCC(c3ccccc3)(c3ccccc3)C2=O)CC1.Cl.Cl` (centres undefined) came in with a negative logarithm of the Ki (pKi) in [1] of 7.28. The ED50 in the test on Rattus norvegicus [2] was 1.1 mg/kg. The result in the test with Rattus norvegicus [13], in the test with Rattus norvegicus [14], in the test with Rattus norvegicus [15], with Rattus norvegicus [16], in the test on Rattus norvegicus [17] and in the test with Rattus norvegicus [3] was Active. Also, the result with Rattus norvegicus [4], with Rattus norvegicus [5] and in the test on Rattus norvegicus [6] was Active.

Molecule `Cc1ccccc1N1CCN(CC(O)CN2CCC(c3ccccc3)(c3ccccc3)C2=O)CC1.Cl.Cl` (centres undefined) had a pKi in test [1] of 6.69. Moreover, the 50% effective dose (ED50) in the test with Rattus norvegicus [2] came to 1.4 mg/kg. In addition, the outcome in the test with Rattus norvegicus [13], with Rattus norvegicus [14], with Rattus norvegicus [15], in the test with Rattus norvegicus [16], with Rattus norvegicus [17] and in the test with Rattus norvegicus [3] was Active. Further, the outcome in the test with Rattus norvegicus [4], with Rattus norvegicus [5] and in the test with Rattus norvegicus [6] was Active. For the same molecule, the Activity in the test on Rattus norvegicus [18] is recorded as 99 mmHg.

`COc1ccc(N2CCN(CC(O)CN3CCC(c4ccccc4)(c4ccccc4)C3=O)CC2)cc1.Cl.Cl` (centres undefined) gave a pKi in test [1] of 5.36. In addition, the result in the test listed under Rattus norvegicus [10], in the test listed under Rattus norvegicus [11] and in the test listed under Rattus norvegicus [12] was inactive.

As usually defined, the pKi is −log10 of the Ki, conventionally taken in molar units. By ED50 is commonly meant the dose that gives a 50% effect, or the effect in half of the subjects.
